Source: ChEMBL document CHEMBL3259660, “Haloemodin as novel antibacterial agent inhibiting DNA gyrase and bacterial topoisomerase I” (J Med Chem, 2014)
In brackets after ≈: the same amount, converted by molar mass. Activity calls are given as the source filed them. The rule behind the calls is not given here.

What was measured:
Escherichia coli [1] = assay: Antibacterial activity against Escherichia coli PQ 37 harboring OM permeability barrier mutant assessed as growth inhibition by agar dilution assay; assay type: functional
Summary of the method: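 CLSI agar dilution MIC against aerobic and anaerobic strains. Test compounds were dissolved in DMSO and reference antibiotics in sterile water. MIC was taken as the lowest concentration showing no bacterial growth. Each MIC was determined at least twice on separate days, and the higher value was reported. E. coli PQ 37 was cultured in LA medium.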

Bacteroides fragilis = assay: Antibacterial activity against Bacteroides fragilis ATCC 25285 assessed as growth inhibition by agar dilution assay; assay type: functional
Summary of the method: (§1)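 Agar dilution MIC per CLSI (aerobic and anaerobic methods); compounds dissolved in DMSO, reference antibiotics in sterile water. MIC taken as lowest concentration with no visible growth; determined at least twice on separate days, higher value reported. Clinical isolate ranges summarized as MIC50/MIC90.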

[2] = biological target: DNA gyrase (Staphylococcus aureus) (UniProt P0A0K8+P20831); assay: Inhibition of Staphylococcus aureus DNA gyrase-mediated pHOT-1 supercoiling at 30 uM after 30 mins by agarose gel electrophoresis in presence of ATP; assay type: protein-complex assay
Summary of the method: (§2)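 Supercoiling: 100 ng relaxed pHOT-1 with 1 U S. aureus or E. coli gyrase and graded compound concentrations, ATP present, 37 °C for 30 min. Stopped with 10% SDS, 1% agarose electrophoresis, ethidium bromide staining, UV imaging; ciprofloxacin positive control.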

[3] = biological target: T1, DNA topoisomerase 1 (Escherichia coli (strain K12)) (UniProt P06612); assay: Inhibition of Escherichia coli topoisomerase 1 assessed as single stranded breaks using pHOT-1 DNA as substrate treated with substrate for 15 mins prior to enzyme addition for 30 mins by agarose gel electrophoresis
T1 sequence (whole entry): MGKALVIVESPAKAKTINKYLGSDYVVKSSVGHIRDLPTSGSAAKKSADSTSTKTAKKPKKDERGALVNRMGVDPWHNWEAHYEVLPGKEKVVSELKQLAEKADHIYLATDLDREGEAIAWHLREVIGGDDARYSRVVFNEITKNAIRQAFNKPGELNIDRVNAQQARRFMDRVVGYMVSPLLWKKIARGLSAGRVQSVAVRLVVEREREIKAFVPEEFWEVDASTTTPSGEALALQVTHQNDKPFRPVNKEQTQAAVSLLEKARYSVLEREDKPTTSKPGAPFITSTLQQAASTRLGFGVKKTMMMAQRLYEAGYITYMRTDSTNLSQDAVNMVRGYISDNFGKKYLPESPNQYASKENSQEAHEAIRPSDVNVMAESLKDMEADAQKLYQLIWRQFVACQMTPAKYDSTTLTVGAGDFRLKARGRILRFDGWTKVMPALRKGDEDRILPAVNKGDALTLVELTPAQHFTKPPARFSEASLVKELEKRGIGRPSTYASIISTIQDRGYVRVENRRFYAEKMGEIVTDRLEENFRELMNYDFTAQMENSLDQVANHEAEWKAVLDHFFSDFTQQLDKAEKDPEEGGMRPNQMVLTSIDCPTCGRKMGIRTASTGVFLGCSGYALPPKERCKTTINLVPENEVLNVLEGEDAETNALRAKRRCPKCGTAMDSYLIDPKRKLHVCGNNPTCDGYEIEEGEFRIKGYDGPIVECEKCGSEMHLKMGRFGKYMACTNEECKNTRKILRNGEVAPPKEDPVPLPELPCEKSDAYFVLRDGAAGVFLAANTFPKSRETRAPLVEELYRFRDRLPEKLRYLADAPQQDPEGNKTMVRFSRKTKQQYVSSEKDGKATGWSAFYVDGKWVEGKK

Escherichia coli [4] = assay: Inhibition of Escherichia coli DNA gyrase-mediated pHOT-1 supercoiling at 30 uM after 30 mins by agarose gel electrophoresis in presence of ATP; summary of the method: as §2
[5] = Binding affinity to supercoiled pHOT-1 DNA assessed as unwinding of DNA helix by measuring distribution of topoisomers at 10 to 150 uM treated 15 mins prior to Escherichia coli topoisomerase 1 addition for 30 mins by agarose gel electrophoresis
Streptococcus pneumoniae = assay: Antibacterial activity against Streptococcus pneumoniae assessed as growth inhibition by agar dilution assay; assay type: functional; summary of the method: as §1
DNA topoisomerase 1 = biological target: T2, DNA topoisomerase 1 (Homo sapiens, UniProt P11387); assay: Inhibition of human topoisomerase 1-mediated pHOT-1 DNA relaxation at 10 to 150 uM treated with pHOT-1 substrate for 15 mins prior to enzyme addition for 30 mins by agarose gel electrophoresis; details: 0.5 h
T2 sequence (P11387 whole entry): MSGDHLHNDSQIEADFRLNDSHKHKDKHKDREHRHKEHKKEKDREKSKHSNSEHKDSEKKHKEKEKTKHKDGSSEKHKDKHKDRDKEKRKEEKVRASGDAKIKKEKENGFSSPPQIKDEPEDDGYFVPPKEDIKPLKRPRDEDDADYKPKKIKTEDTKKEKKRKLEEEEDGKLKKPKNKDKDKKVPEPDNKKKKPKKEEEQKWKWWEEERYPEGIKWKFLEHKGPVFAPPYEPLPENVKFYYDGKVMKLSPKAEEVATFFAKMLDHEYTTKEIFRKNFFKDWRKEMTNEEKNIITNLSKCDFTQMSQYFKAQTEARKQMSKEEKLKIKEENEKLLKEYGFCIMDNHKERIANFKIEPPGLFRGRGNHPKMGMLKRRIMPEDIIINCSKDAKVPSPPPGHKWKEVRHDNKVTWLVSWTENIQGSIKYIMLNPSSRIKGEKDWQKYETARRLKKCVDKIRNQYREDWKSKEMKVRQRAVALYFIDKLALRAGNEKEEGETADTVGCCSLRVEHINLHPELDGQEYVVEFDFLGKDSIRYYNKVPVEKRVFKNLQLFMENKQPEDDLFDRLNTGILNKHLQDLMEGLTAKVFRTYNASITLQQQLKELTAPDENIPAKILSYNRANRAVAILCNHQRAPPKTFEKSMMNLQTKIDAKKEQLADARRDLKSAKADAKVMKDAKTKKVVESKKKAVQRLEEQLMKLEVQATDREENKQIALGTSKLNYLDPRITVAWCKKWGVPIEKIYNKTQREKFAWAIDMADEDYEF

Staphylococcus aureus [6] = assay: Antibacterial activity against Staphylococcus aureus ATCC 29213 assessed as growth inhibition by agar dilution assay; assay type: functional; summary of the method: as §1
Staphylococcus aureus [7] = assay: microbe, parasite or virus in culture; assay type: functional; details: ATCC 6538
Mus musculus = assay: In vivo acute toxicity in Kunming mouse assessed as mortality at 100 mg/kg, iv administered as single dose measured within 7 days; assay type: organism-based; design: dose 100 mg/kg, route intravenous; details: 168 h
Summary of the method: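 Male and female adult Kunming mice (18−22 g) received a single intravenous injection at various doses (n = 10 per group, 200 μL per mouse). Compound was given in polyethylene glycol−water (1:1, v/v), and controls received vehicle alone. Mortality was recorded for 7 days. LD50 was estimated by probit analysis.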

Bacillus cereus = assay: Antibacterial activity against Bacillus cereus ATCC 10231 assessed as growth inhibition by agar dilution assay; assay type: functional
Escherichia coli [8] = assay: Antibacterial activity against Escherichia coli ATCC 25922 assessed as growth inhibition by agar dilution assay; assay type: functional; summary of the method: as §1
[9] = Binding affinity to supercoiled pHOT-1 DNA assessed as unwinding of DNA helix by measuring shift of negative to positive supercoiled pHOT-1 at 10 to 150 uM treated 15 mins prior to human topoisomerase 1 addition for 30 mins by agarose gel electrophoresis

DNA gyrase (Staphylococcus aureus), sequence (P0A0K8 2-644 limits assumed): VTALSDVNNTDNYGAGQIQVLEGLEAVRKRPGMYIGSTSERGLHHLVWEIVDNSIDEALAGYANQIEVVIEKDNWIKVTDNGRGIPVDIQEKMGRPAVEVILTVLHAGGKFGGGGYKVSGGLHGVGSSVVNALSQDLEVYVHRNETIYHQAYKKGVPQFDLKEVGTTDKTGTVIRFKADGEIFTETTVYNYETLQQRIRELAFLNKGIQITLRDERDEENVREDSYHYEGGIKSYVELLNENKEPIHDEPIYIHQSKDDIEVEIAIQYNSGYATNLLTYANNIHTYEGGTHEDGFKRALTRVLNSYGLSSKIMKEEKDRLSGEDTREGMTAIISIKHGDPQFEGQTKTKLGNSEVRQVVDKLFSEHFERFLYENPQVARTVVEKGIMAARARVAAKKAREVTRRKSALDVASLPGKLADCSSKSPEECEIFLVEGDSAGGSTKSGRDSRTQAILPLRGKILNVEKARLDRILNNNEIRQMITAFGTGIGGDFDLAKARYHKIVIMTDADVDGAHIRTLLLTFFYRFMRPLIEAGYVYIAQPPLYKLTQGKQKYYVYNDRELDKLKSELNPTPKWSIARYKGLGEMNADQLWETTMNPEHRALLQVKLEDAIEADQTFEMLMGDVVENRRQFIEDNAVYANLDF
DNA gyrase (Staphylococcus aureus), sequence (P20831 whole entry partner): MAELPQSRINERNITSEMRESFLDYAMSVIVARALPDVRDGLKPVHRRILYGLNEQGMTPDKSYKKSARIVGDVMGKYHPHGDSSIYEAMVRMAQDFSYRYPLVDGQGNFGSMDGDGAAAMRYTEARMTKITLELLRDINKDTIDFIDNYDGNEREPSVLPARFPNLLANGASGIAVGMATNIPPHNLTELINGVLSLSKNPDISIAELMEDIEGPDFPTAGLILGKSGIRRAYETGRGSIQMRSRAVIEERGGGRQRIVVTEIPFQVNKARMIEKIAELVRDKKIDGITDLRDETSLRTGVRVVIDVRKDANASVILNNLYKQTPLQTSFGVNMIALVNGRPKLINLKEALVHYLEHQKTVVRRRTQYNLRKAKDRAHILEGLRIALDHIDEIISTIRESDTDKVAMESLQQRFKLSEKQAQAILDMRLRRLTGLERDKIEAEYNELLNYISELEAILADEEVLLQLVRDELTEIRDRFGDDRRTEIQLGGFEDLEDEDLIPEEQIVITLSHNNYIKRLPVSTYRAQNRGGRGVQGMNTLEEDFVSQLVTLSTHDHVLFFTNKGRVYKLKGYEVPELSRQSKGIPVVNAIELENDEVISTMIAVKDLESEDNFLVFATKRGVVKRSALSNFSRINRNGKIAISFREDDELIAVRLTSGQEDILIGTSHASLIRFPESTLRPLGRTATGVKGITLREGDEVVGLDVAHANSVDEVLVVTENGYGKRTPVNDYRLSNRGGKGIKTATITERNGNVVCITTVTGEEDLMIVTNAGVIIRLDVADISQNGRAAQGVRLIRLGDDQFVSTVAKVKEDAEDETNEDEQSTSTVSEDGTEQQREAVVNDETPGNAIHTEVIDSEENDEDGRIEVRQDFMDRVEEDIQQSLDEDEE

Question: For Cc1cc(O)c2c(c1)C(=O)c1c(I)c(O)c(I)c(O)c1C2=O, which MIC (Escherichia coli [1]) is on record?
Answer: Its MIC is 8 µg/mL (≈ 15.3 µM).

Question: What about the MIC (Bacteroides fragilis) of the same compound?
Answer: Its MIC is 256 µg/mL (≈ 490 µM).

Question: And the inhibition [2]?
Answer: The inhibition was “Active”.

Question: And the Activity [3]?
Answer: The Activity was “inactive”.

Question: What about the inhibition (Escherichia coli [4]) of the same compound?
Answer: The inhibition was “Active”.

Question: What about the Activity [5] of the same compound?
Answer: The Activity was “inactive”.

Question: And the MIC (Streptococcus pneumoniae)?
Answer: The MIC was 32 µg/mL (≈ 61.3 µM).

Question: What about the “inhibition (INH)” value (DNA topoisomerase 1) of the same compound?
Answer: The value was “Not Active”.

Question: What about the MIC (Staphylococcus aureus [6]) of the same compound?
Answer: Its MIC is 8 µg/mL (≈ 15.3 µM).

Question: And the MIC (Staphylococcus aureus [7])?
Answer: Its MIC is 2 µg/mL (≈ 3.83 µM).

Question: What about the Activity (Mus musculus) of the same compound?
Answer: Its Activity is “Non-toxic”.

Question: And the MIC (Bacillus cereus)?
Answer: The MIC was 4 µg/mL (≈ 7.66 µM).

Question: And the MIC (Escherichia coli [8])?
Answer: Its MIC is > 256 µg/mL.

Question: And the Activity [9]?
Answer: The Activity was “inactive”.
